Tested on: not listed separately
Test: Plasma half life was determined in pigs
Format: ADME, organism-based, Sus scrofa
Details: pig
How it was run: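 Landrace × Duroc × Yorkshire pigs, 25–50 kg, two per compound; single sc dose, 0.5 nmol/kg for analogues, 15 nmol/kg for GLP-1. Jugular catheter blood at 0–72 h, extra early samples for GLP-1; EDTA/aprotinin/bacitracin-stabilized plasma. Unextracted plasma assayed by N-terminal-specific GLP-1 radioimmunoassay against spiked pig-plasma calibrators; half-life calculated per pig, reported as mean ± SD.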

Row | Structure (SMILES) | half-life [h]
1 | CCCCCCCCCCCCCCCC(=O)NCCCC(=O)NCCCC[C@H](NC(=O)[C@H](C)NC(=O)[C@H](C)NC(=O)[C@H](CCC(N)=O)NC(=O)CNC(=O)[C@H](CCC(=O)O)NC(=O)[C@H](CC(C)C)NC(=O)[C@H](Cc1ccc(O)cc1)NC(=O)[C@H](CO)NC(=O)[C@H](CO)NC(=O)[C@@H](NC(=O)[C@H](CC(=O)O)NC(=O)[C@H](CO)NC(=O)[C@@H](NC(=O)[C@H](Cc1ccccc1)NC(=O)[C@@H](NC(=O)CNC(=O)[C@H](CCC(=O)O)NC(=O)[C@H](C)NC(=O)[C@@H](N)Cc1c[nH]cn1)[C@@H](C)O)[C@@H](C)O)C(C)C)C(=O)N[C@@H](CCC(=O)O)C(=O)N[C@@H](Cc1ccccc1)C(=O)N[C@H](C(=O)N[C@@H](C)C(=O)N[C@@H](Cc1c[nH]c2ccccc12)C(=O)N[C@@H](CC(C)C)C(=O)N[C@H](C(=O)N[C@@H](CCCN=C(N)N)C(=O)NCC(=O)N[C@@H](CCCN=C(N)N)C(=O)NCC(=O)O)C(C)C)[C@@H](C)CC | 31
2 | CCCCCCCCCCCC(=O)NC(CCC(=O)NCCCC[C@H](NC(=O)[C@H](C)NC(=O)[C@H](C)NC(=O)[C@H](CCC(N)=O)NC(=O)CNC(=O)[C@H](CCC(=O)O)NC(=O)[C@H](CC(C)C)NC(=O)[C@H](Cc1ccc(O)cc1)NC(=O)[C@H](CO)NC(=O)[C@H](CO)NC(=O)[C@@H](NC(=O)[C@H](CC(=O)O)NC(=O)[C@H](CO)NC(=O)[C@@H](NC(=O)[C@H](Cc1ccccc1)NC(=O)[C@@H](NC(=O)CNC(=O)[C@H](CCC(=O)O)NC(=O)[C@H](C)NC(=O)[C@@H](N)Cc1c[nH]cn1)[C@@H](C)O)[C@@H](C)O)C(C)C)C(=O)N[C@@H](CCC(=O)O)C(=O)N[C@@H](Cc1ccccc1)C(=O)N[C@H](C(=O)N[C@@H](C)C(=O)N[C@@H](Cc1c[nH]c2ccccc12)C(=O)N[C@@H](CC(C)C)C(=O)N[C@H](C(=O)N[C@@H](CCCN=C(N)N)C(=O)NCC(=O)N[C@@H](CCCN=C(N)N)C(=O)NCC(=O)O)C(C)C)[C@@H](C)CC)C(=O)O (stereo partly specified) | 15
3 | CCCCCCCCCCCCCCCC(=O)NC(CCC(=O)NCCCC[C@H](NC(=O)[C@@H](NC(=O)[C@H](CC(C)C)NC(=O)[C@H](Cc1c[nH]c2ccccc12)NC(=O)[C@H](C)NC(=O)[C@@H](NC(=O)[C@H](Cc1ccccc1)NC(=O)[C@H](CCC(=O)O)NC(=O)[C@H](CCCN=C(N)N)NC(=O)[C@H](C)NC(=O)[C@H](C)NC(=O)[C@H](CCC(N)=O)NC(=O)CNC(=O)[C@H](CCC(=O)O)NC(=O)[C@H](CC(C)C)NC(=O)[C@H](Cc1ccc(O)cc1)NC(=O)[C@H](CO)NC(=O)[C@H](CO)NC(=O)[C@@H](NC(=O)[C@H](CC(=O)O)NC(=O)[C@H](CO)NC(=O)[C@@H](NC(=O)[C@H](Cc1ccccc1)NC(=O)[C@@H](NC(=O)CNC(=O)[C@H](CCC(=O)O)NC(=O)[C@H](C)NC(=O)[C@@H](N)Cc1c[nH]cn1)[C@@H](C)O)[C@@H](C)O)C(C)C)[C@@H](C)CC)C(C)C)C(=O)NCC(=O)N[C@@H](CCCCN=C(N)N)C(=O)NCC(=O)O)C(=O)O (stereo partly specified) | 13
4 | CCCCCCCCCCCCCCCC(=O)NCCC(=O)NCCCC[C@H](NC(=O)[C@H](C)NC(=O)[C@H](C)NC(=O)[C@H](CCC(N)=O)NC(=O)CNC(=O)[C@H](CCC(=O)O)NC(=O)[C@H](CC(C)C)NC(=O)[C@H](Cc1ccc(O)cc1)NC(=O)[C@H](CO)NC(=O)[C@H](CO)NC(=O)[C@@H](NC(=O)[C@H](CC(=O)O)NC(=O)[C@H](CO)NC(=O)[C@@H](NC(=O)[C@H](Cc1ccccc1)NC(=O)[C@@H](NC(=O)CNC(=O)[C@H](CCC(=O)O)NC(=O)[C@H](C)NC(=O)[C@@H](N)Cc1c[nH]cn1)[C@@H](C)O)[C@@H](C)O)C(C)C)C(=O)N[C@@H](CCC(=O)O)C(=O)N[C@@H](Cc1ccccc1)C(=O)N[C@H](C(=O)N[C@@H](C)C(=O)N[C@@H](Cc1c[nH]c2ccccc12)C(=O)N[C@@H](CC(C)C)C(=O)N[C@H](C(=O)N[C@@H](CCCN=C(N)N)C(=O)NCC(=O)N[C@@H](CCCN=C(N)N)C(=O)NCC(=O)O)C(C)C)[C@@H](C)CC | 8.8
5 | CCCCCCCCCCCCCCCC(=O)N[C@@H](CCC(=O)NCCCC[C@H](NC(=O)[C@H](C)NC(=O)[C@H](C)NC(=O)[C@H](CCC(N)=O)NC(=O)CNC(=O)[C@H](CCC(=O)O)NC(=O)[C@H](CC(C)C)NC(=O)[C@H](Cc1ccc(O)cc1)NC(=O)[C@H](CO)NC(=O)[C@H](CO)NC(=O)[C@@H](NC(=O)[C@H](CC(=O)O)NC(=O)[C@H](CO)NC(=O)[C@@H](NC(=O)[C@H](Cc1ccccc1)NC(=O)[C@@H](NC(=O)CNC(=O)[C@H](CCC(=O)O)NC(=O)[C@H](C)NC(=O)[C@@H](N)Cc1cnc[nH]1)[C@@H](C)O)[C@@H](C)O)C(C)C)C(=O)N[C@@H](CCC(=O)O)C(=O)N[C@@H](Cc1ccccc1)C(=O)N[C@H](C(=O)N[C@@H](C)C(=O)N[C@@H](Cc1c[nH]c2ccccc12)C(=O)N[C@@H](CC(C)C)C(=O)N[C@H](C(=O)N[C@@H](CCCNC(=N)N)C(=O)NCC(=O)N[C@@H](CCCNC(=N)N)C(=O)NCC(=O)O)C(C)C)[C@@H](C)CC)C(=O)O | 14

Molecular target: Glucagon-like peptide 1 receptor (Homo sapiens, UniProt P43220)
Sequence (P43220 whole entry): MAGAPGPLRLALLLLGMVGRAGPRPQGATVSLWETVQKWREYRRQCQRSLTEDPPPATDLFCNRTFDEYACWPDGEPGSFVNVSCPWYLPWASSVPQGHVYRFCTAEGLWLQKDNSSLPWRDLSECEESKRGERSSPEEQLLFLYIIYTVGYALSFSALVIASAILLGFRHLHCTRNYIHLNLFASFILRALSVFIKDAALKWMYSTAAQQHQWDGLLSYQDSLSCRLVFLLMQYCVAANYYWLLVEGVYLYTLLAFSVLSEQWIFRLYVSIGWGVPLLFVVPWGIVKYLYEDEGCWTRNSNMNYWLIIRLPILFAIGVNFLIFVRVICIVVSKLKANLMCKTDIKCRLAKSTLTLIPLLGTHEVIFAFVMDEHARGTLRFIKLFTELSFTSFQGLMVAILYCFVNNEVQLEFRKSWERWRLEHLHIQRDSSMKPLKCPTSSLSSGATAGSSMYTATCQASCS
Test: Potency measured using recombinant human GLP-1 receptor expressed in Baby Hamster Kidney (BHK)cells
Format: cell-based
Details: not given

Row | Structure (SMILES) | EC50 [nM]
6 | CCCCCCCCCCCCCCCC(=O)NC(CCC(=O)NCCCC[C@H](NC(=O)[C@@H](NC(=O)[C@H](CC(C)C)NC(=O)[C@H](Cc1c[nH]c2ccccc12)NC(=O)[C@H](C)NC(=O)[C@@H](NC(=O)[C@H](Cc1ccccc1)NC(=O)[C@H](CCC(=O)O)NC(=O)[C@H](CCCN=C(N)N)NC(=O)[C@H](C)NC(=O)[C@H](C)NC(=O)[C@H](CCC(N)=O)NC(=O)CNC(=O)[C@H](CCC(=O)O)NC(=O)[C@H](CC(C)C)NC(=O)[C@H](Cc1ccc(O)cc1)NC(=O)[C@H](CO)NC(=O)[C@H](CO)NC(=O)[C@@H](NC(=O)[C@H](CC(=O)O)NC(=O)[C@H](CO)NC(=O)[C@@H](NC(=O)[C@H](Cc1ccccc1)NC(=O)[C@@H](NC(=O)CNC(=O)[C@H](CCC(=O)O)NC(=O)[C@H](C)NC(=O)[C@@H](N)Cc1c[nH]cn1)[C@@H](C)O)[C@@H](C)O)C(C)C)[C@@H](C)CC)C(C)C)C(=O)NCC(=O)N[C@@H](CCCCN=C(N)N)C(=O)NCC(=O)O)C(=O)O (stereo partly specified) | 0.121
